Usually solubility stands for how much of the substance goes into solution per volume. Lower therefore signals little dissolved substance. By AUC(0-t) is commonly meant the area under the concentration-time curve up to a stated or last time point. For orientation: clearance means the volume of plasma or blood freed of the substance per unit of time. One may read the Cmax as the peak of the concentration-time curve. As usually defined, the IC50 is the concentration that gives 50% inhibition.

Activity calls are given as the source filed them. The rule behind the calls is not given here.

The test system of data set [1] is Mus musculus. Briefly: Antiinflammatory activity in C57BL6/J mouse model of TLR3-induced acute airway inflammation assessed as inhibition of elevated RANTES levels in BALF at 10 mg/kg, ip pre-treated 1 day before poly(I:C) stimulation followed by compound re-dosing at 10 mg/kg, ip before another poly(I:C) stimulation and measured after 1 day post last poly(I:C) stimulation by cytokine Bio-Plex assay. The format is functional, organism-based. In a few lines: (§1)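 Male C57BL/6J mice, 12 weeks old, 5 per group, dosed 10 mg/kg the day before and again immediately before intranasal poly(I:C) (300 μg in 50 μL PBS). BALF was collected 1 day later by two 1 mL PBS lavages and centrifuged at 800 × g for 5 min at 4 °C. Supernatant cytokines were measured by multiplex bead immunoassay against recombinant standards in triplicate.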

In data set [2] the test system is Mus musculus. The data set is described as follows: Antiinflammatory activity in C57BL6/J mouse model of TLR3-induced acute airway inflammation assessed as inhibition of elevated ISG54 gene expression in lung at 10 mg/kg, po pre-treated 1 day before poly(I:C) stimulation followed by compound re-dosing at 10 mg/kg, po before another poly(I:C) stimulation and measured after 1 day post last poly(I:C) stimulation. The class given is functional, organism-based. The method, boiled down:
(§2)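 Male C57BL/6J mice, 12 weeks old, 5 per group, dosed 10 mg/kg one day before challenge and again immediately before intranasal poly(I:C) (300 μg in 50 μL PBS). Controls were vehicle alone and poly(I:C) alone. Lungs were taken 1 day later. Gene expression in lung tissue was measured by qRT-PCR, normalized to PPIA.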

Data set [3] can be described thus: Aqueous solubility in water incubated at 25 degC for 24 hrs by HPLC analysis. The settings on record: buffer. The format is physicochemical. In a few lines:
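Compound suspension was shaken at 25 °C for 24 h, then centrifuged and the supernatant filtered. Supernatant was quantified by C18 reverse-phase HPLC against a one-point calibration of a known concentration.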

Data set [4] relates to Mus musculus. Briefly: Antiinflammatory activity in C57BL6/J mouse model of TLR3-induced acute airway inflammation assessed as inhibition of elevated total cells in BALF at 10 mg/kg, ip pre-treated 1 day before poly(I:C) stimulation followed by compound re-dosing at 10 mg/kg, ip before another poly(I:C) stimulation and measured after 1 day post last poly(I:C) stimulation. The class given is functional, organism-based. In a few lines: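 Male C57BL/6J mice, 12 weeks old, 5 per group, dosed 10 mg/kg one day before and again immediately before intranasal poly(I:C) (300 μg/50 μL PBS). BALF was collected 1 day later. Total viable cells were counted by trypan blue with a hemocytometer. Neutrophils were counted as a differential of 300 cells on Wright-Giemsa stained cytospins.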

In data set [5] the test system is Mus musculus. The data set is described as follows: Antiinflammatory activity in C57BL6/J mouse model of TLR3-induced acute airway inflammation assessed as inhibition of elevated IL6 gene expression in lung at 10 mg/kg, po pre-treated 1 day before poly(I:C) stimulation followed by compound re-dosing at 10 mg/kg, po before another poly(I:C) stimulation and measured after 1 day post last poly(I:C) stimulation. The class given is functional, organism-based. The method, boiled down:
as §2

Data set [6] relates to Mus musculus. The data set is described as follows: Antiinflammatory activity in C57BL6/J mouse model of TLR3-induced acute airway inflammation assessed as inhibition of elevated KC levels in BALF at 10 mg/kg, po pre-treated 1 day before poly(I:C) stimulation followed by compound re-dosing at 10 mg/kg, po before another poly(I:C) stimulation and measured after 1 day post last poly(I:C) stimulation by cytokine Bio-Plex assay. The format is functional, organism-based. In a few lines:
as §1

Data set [7] concerns Mus musculus. The data set is described as follows: Antiinflammatory activity in C57BL6/J mouse model of TLR3-induced acute airway inflammation assessed as inhibition of elevated IL-6 levels in BALF at 10 mg/kg, ip pre-treated 1 day before poly(I:C) stimulation followed by compound re-dosing at 10 mg/kg, ip before another poly(I:C) stimulation and measured after 1 day post last poly(I:C) stimulation by cytokine Bio-Plex assay. The format is functional, organism-based. The method, boiled down: as §1

Data set [8] in a line: AUC (0 to t) in Sprague-Dawley rat at 10 mg/kg, iv measured after 2 to 26 hrs. The class given is ADME, organism-based. The settings on record: in vivo.
A short description of data set [9]: Total clearance in Sprague-Dawley rat at 10 mg/kg, iv measured after 2 to 26 hrs. The format is ADME, organism-based. The settings on record: in vivo. In a few lines:
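Male Sprague-Dawley rats received a single dose either intravenously (10 mg/kg) or orally. Plasma concentration–time curves were followed after each route. Total clearance (CL) came from the i.v. arm, and oral bioavailability (F) was derived by comparing the p.o. and i.v. profiles.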

Data set [10] concerns Mus musculus. Briefly: Antiinflammatory activity in C57BL6/J mouse model of TLR3-induced acute airway inflammation assessed as inhibition of elevated IL-6 levels in BALF at 10 mg/kg, po pre-treated 1 day before poly(I:C) stimulation followed by compound re-dosing at 10 mg/kg, po before another poly(I:C) stimulation and measured after 1 day post last poly(I:C) stimulation by cytokine Bio-Plex assay. The format is functional, organism-based. The method, boiled down: as §1

The subject of data set [11] is Mus musculus. The data set is described as follows: Antiinflammatory activity in C57BL6/J mouse model of TLR3-induced acute airway inflammation assessed as inhibition of elevated MCP1 levels in BALF at 10 mg/kg, ip pre-treated 1 day before poly(I:C) stimulation followed by compound re-dosing at 10 mg/kg, ip before another poly(I:C) stimulation and measured after 1 day post last poly(I:C) stimulation by cytokine Bio-Plex assay. The class given is functional, organism-based. In a few lines:
as §1

Data set [12] in a line: AUC (0 to t) in Sprague-Dawley rat at 20 mg/kg, po measured after 2 to 26 hrs. The class given is ADME, organism-based. The settings on record: in vivo.
Data set [13] deals with Mus musculus. The data set is described as follows: Antiinflammatory activity in C57BL6/J mouse model of TLR3-induced acute airway inflammation assessed as inhibition of elevated KC gene expression in lung at 10 mg/kg, po pre-treated 1 day before poly(I:C) stimulation followed by compound re-dosing at 10 mg/kg, po before another poly(I:C) stimulation and measured after 1 day post last poly(I:C) stimulation. The format is functional, organism-based. In a few lines: as §2

A short description of data set [14]: Cmax in Sprague-Dawley rat at 10 mg/kg, iv measured after 2 to 26 hrs. The format is ADME, organism-based. Set-up: dose 10 mg/kg, route intravenous. The settings on record: in vivo.
In data set [15] the test system is Mus musculus. The data set is described as follows: Antiinflammatory activity in C57BL6/J mouse model of TLR3-induced acute airway inflammation assessed as inhibition of elevated KC levels in BALF at 10 mg/kg, ip pre-treated 1 day before poly(I:C) stimulation followed by compound re-dosing at 10 mg/kg, ip before another poly(I:C) stimulation and measured after 1 day post last poly(I:C) stimulation by cytokine Bio-Plex assay. The class given is functional, organism-based. The method, boiled down:
as §1

The target in data set [16] is T1, Bromodomain-containing protein 4 (Homo sapiens, UniProt O60885). Briefly: Inhibition of BRD4 in poly(I:C)-stimulated human SAECs TLR3-inducible CIG5 gene expression pre-incubated for 24 hrs before poly(I:C) stimulation for 4 hrs by qRT-PCR analysis. Background: In qPCR the cycle at which signal appears reflects the starting amount.
Data set [17] addresses Bromodomain-containing protein 2 (Homo sapiens, UniProt P25440). The data set is described as follows: Binding affinity to recombinant BRD2 BD2 (unknown origin) incubated for 1 hr by TR-FRET assay. (In general: TR-FRET usually uses a lanthanide donor and a delayed reading to cut background.)
The target of data set [18] is T1, Bromodomain-containing protein 4. The data set is described as follows: Inhibition of BRD4 in poly(I:C)-stimulated human SAECs assessed as reduction in H3K122Ac levels at 10 uM pre-incubated for 24 hrs before poly(I:C) stimulation for 4 hrs by immunofluorescence staining.

Sequence of Bromodomain-containing protein 2 (P25440 whole entry): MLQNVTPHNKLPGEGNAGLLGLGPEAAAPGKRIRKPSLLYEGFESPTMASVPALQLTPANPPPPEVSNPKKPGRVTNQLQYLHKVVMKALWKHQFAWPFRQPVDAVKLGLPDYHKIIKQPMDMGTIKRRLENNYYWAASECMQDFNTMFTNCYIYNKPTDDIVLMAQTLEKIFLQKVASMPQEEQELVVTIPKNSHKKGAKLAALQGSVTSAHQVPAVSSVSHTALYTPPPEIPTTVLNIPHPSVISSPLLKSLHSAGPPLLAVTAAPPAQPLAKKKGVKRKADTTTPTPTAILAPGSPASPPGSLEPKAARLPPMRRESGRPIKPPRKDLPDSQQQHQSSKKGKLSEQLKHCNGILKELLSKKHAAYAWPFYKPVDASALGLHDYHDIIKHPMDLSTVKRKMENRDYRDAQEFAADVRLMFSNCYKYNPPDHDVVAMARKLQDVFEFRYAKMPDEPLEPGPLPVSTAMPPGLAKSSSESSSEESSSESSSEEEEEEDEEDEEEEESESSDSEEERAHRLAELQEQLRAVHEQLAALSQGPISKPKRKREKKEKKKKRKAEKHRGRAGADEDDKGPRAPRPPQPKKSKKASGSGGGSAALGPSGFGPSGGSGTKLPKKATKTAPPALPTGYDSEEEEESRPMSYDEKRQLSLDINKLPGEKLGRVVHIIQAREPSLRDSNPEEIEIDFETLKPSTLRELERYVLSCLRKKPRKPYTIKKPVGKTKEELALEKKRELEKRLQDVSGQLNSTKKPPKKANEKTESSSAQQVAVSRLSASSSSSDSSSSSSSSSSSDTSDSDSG

As for `COc1cc(OC)c2c(=O)cc(-c3cc(C)c(OC[C@H](O)CN4CCN(C)CC4)c(C)c3)oc2c1`, the inhibition entry in the data set with Mus musculus [1], in the data set on Mus musculus [2], with Mus musculus [4], in the data set with Mus musculus [5], in the data set on Mus musculus [6] and in the data set with Mus musculus [7] was “Active” each time. Moreover, the inhibition result in the data set on Mus musculus [10], in the data set on Mus musculus [11], in the data set with Mus musculus [13] and in the data set on Mus musculus [15] was “Active” in each case. Further, in data set [3], the solubility was above 50 mg/mL. In addition, the results for the AUC(0-t) in data set [8] and in data set [12] were 7030 ng·h/mL and 4970 ng·h/mL, respectively. In [9], the clearance is 24.7 mL/min/kg. In [14], this molecule yielded a Cmax of 2090 ng/mL.
With `COc1cc(OC)c2c(=O)cc(-c3cc(C)c(OC[C@H](O)CN4CCCCC4)c(C)c3)oc2c1`, the inhibition entry in the data set on Mus musculus [1], in the data set with Mus musculus [2], in the data set on Mus musculus [4], with Mus musculus [5], in the data set with Mus musculus [6] and with Mus musculus [7] was “Active” in each case. Further, the inhibition result (with Mus musculus [10]; in the data set on Mus musculus [11]; in the data set with Mus musculus [13]; in the data set on Mus musculus [15]; in data set [18]) was “Active” throughout. Besides, the solubility in data set [3] was above 50 mg/mL. In addition, the AUC(0-t) in data set [8] came to 6760 ng·h/mL; in data set [12] it was 5170 ng·h/mL. The clearance in data set [9] was 24.7 mL/min/kg. Further, the values for the IC50 in data set [16] and in data set [17] were 520 nM and 845 nM, respectively. This molecule also gave a Cmax in data set [14] of 2860 ng/mL.

For the origin of these results see ChEMBL document CHEMBL4402595, “Discovery of Orally Bioavailable Chromone Derivatives as Potent and Selective BRD4 Inhibitors: Scaffold Hopping, Optimization, and Pharmacological Evaluation” (J Med Chem, 2020).
